The source made the active and inactive calls. The rule behind the calls is not given here.
Assays:
Mu-type opioid receptor [1] = biological target: T1, Mu-type opioid receptor (Mus musculus, UniProt P42866); assay: Displacement of [3H]-naloxone from mouse MOR expressed in CHO cells incubated for 1.5 hrs by competitive radioligand binding assay; format: cell-based
Procedure, shortened: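 Mouse MOR CHO membranes (30 μg) with [3H]naloxone and test compound in TME buffer (50 mM Tris, 3 mM MgCl2, 0.2 mM EGTA, pH 7.4), 1.5 h at 30 °C, then filtered. IC50 converted to Ki by Cheng–Prusoff.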

Mu-type opioid receptor [2] = biological target: T1, Mu-type opioid receptor; assay: Antagonist activity at mouse MOR expressed in CHO cells assessed as inhibition of DAMGO-induced calcium mobilization preincubated for 60 mins measured after 15 mins by calcium mobilization assay; format: functional, cell-based
Procedure, shortened: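 mMOR-CHO cells transfected with Gα for 4 h, plated and cultured 24 h. Triplicates; IC50 by nonlinear regression.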

Mu-type opioid receptor [3] = biological target: T1, Mu-type opioid receptor; assay: Agonist activity at mouse MOR expressed in CHO cells coexpressing Gqi5 assessed as inhibition of DAMGO-induced calcium mobilization preincubated for 60 mins measured after 15 mins by calcium mobilization assay; format: functional, cell-based
Procedure, shortened: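 CHO cells stably expressing mouse MOR, transfected with Gαq15 for 4 h, plated 10,000 cells/well and cultured 24 h. […] Calcium fluorescence read ex494/em516. Triplicate per concentration; IC50 by nonlinear regression.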

[4] = biological target: T2, C-C chemokine receptor type 5 (Homo sapiens, UniProt P51681); assay: Antagonist activity at CCR5 (unknown origin) expressed in HOS cells co-expressing Gqi-5 assessed as inhibition CCL5-stimulated Ca2+ mobilization by calcium mobilization assay; format: functional, cell-based
Procedure, shortened: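 HOS-CCR5 cells transfected with Gqi5, used 48 h post-transfection and loaded with Fluo4-AM for 45 min. Compound preincubated 15 min, then CCL5 (20 μL of 200 nM) added after 16 s of reading.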
Target sequence in this assay (P51681 whole entry): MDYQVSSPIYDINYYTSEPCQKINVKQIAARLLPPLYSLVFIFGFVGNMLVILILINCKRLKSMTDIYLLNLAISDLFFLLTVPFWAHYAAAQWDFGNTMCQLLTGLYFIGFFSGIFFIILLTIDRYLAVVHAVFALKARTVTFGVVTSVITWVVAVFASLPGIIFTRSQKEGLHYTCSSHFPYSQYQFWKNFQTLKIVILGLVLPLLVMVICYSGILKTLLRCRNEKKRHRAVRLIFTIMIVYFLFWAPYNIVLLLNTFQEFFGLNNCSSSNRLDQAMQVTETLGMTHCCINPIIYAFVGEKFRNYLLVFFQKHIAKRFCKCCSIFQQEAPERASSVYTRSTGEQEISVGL

[5] = biological target: T2, C-C chemokine receptor type 5; assay: Agonist activity at CCR5 (unknown origin) expressed in HOS cells co-expressing Gqi-5 assessed as stimulation of Ca2+ mobilization by calcium mobilization assay; format: functional, cell-based
Procedure, shortened: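 HOS-CCR5 cells transiently transfected with Gqi5, used 48 h later. Fluo4-AM loaded 45 min, compounds added, plate read 120 s at ex494/em516. Agonist arm: compound response recorded against CCL5 under the same conditions.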
Target sequence in this assay (P51681 whole entry, looked up): as the sequence (P51681 whole entry) above

[6] = Cytotoxicity against human GHOST CCR5 cells assessed as reduction in cell viability measured after 6 days by XTT assay; format: toxicity, cell-based; settings: time 6 day, read-out: TC50
Procedure, shortened: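 GHOST CCR5 cells treated in triplicate at the same 6 concentrations without virus, 6 days at 37 °C. XTT/PMS added for 4 h at 37 °C and absorbance read at 450 nm (650 nm reference).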

[7] = Therapeutic index, ratio of TC50 for human GHOST CCR5 cells to EC50 for inhibition of CCR5-mediated HIV-1 Bal entry in human GHOST CCR5 cells; format: toxicity, cell-based; settings: read-out: TI
Procedure, shortened: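 GHOST-CCR5 cells plated at 1×10^4/well, cultured 24 h, then compounds at 6 concentrations (0.001–100 μM) in triplicate. Efficacy plates got HIV-1 BaL at a predetermined titer; 6 days at 37 °C. Supernatant RT activity measured by tritiated TTP incorporation on poly rA/oligo dT gives EC50. […] TI = TC50/EC50.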

[8] = biological target: T2, C-C chemokine receptor type 5; assay: (§1) Inhibition of CCR5-mediated Luc-expressing HIV1 BaL Env-pseudotype virus infection in PHA-stimulated CCR5 expressing leukocytes containing human PBMC assessed as inhibition of viral entry by measuring luminescence at 100 nM pretreated for 1 hr before infection measured after 2 days of infection; format: cell-based
Procedure, shortened: (§2)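 Compound 100 nM added 1 h before infection with BaL Env-pseudotyped luciferase virus (50 pg p24/10^6 cells) in 24-well plates. Lysate luciferase measured; RLU normalized to infected untreated cells.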
Target sequence in this assay (P51681 whole entry, looked up): as the sequence (P51681 whole entry) above

[9] = biological target: T2, C-C chemokine receptor type 5; assay: as §1, with “entry in presence of 10 nM morphine” for “entry”; format: cell-based; settings: filed as antagonist; procedure, shortened: as §2
Target sequence in this assay (P51681 whole entry, looked up): as the sequence (P51681 whole entry) above

[10] = biological target: T2, C-C chemokine receptor type 5; assay: as §1, with “entry in presence of 10 nM […]” for “entry”; format: cell-based; settings: filed as antagonist; procedure, shortened: as §2
Target sequence in this assay (P51681 whole entry, looked up): as the sequence (P51681 whole entry) above

[11] = biological target: T2, C-C chemokine receptor type 5; assay: Inhibition of CCR5-mediated Luc-expressing HIV1 BaL Env-pseudotype virus infection in CCR5 expressing leukocytes containing human PBMC assessed as inhibition of viral entry by measuring luminescence pretreated for 1 hr before infection measured after 2 days of infection; format: cell-based; settings: filed as antagonist
Procedure, shortened: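 […] donor PBMCs, 2×10^5/well, in RPMI with 20 U/mL IL-2. Compound added 1 h before infection with BaL Env-pseudotyped luciferase virus (1.5 ng p24/well) and kept in culture. Luminescence read after 2 days.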
Target sequence in this assay (P51681 whole entry, looked up): as the sequence (P51681 whole entry) above

[12] = biological target: Mu-type opioid receptor (Mus musculus) (UniProt P42866); assay: Agonist activity at mouse MOR expressed in CHO cell membranes assessed as stimulation of [35S]-GTPgammaS binding measured after 1 hr by scintillation counting analysis relative to DAMGO; format: functional; settings: Cell membrane
[13] = biological target: C-C chemokine receptor type 5 (Macaca mulatta, UniProt P61813); assay: Displacement of […] from recombinant rhesus macaque CCR5 expressed in Chem-1 cells by competitive radioligand binding assay; format: cell-based
Procedure, shortened: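 Rhesus CCR5 Chem-1 membranes (3 μg) in HEPES buffer pH 7.4 with 0.2% BSA, 0.10 nM [125I]MIP-1α and six concentrations from 0.1 nM to 10 μM, 90 min at 25 °C. Nonspecific binding with 0.1 μM MIP-1β; filters counted. Ki by Cheng–Prusoff (KD 0.31 nM, historical value).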

T1 sequence (P42866 whole entry): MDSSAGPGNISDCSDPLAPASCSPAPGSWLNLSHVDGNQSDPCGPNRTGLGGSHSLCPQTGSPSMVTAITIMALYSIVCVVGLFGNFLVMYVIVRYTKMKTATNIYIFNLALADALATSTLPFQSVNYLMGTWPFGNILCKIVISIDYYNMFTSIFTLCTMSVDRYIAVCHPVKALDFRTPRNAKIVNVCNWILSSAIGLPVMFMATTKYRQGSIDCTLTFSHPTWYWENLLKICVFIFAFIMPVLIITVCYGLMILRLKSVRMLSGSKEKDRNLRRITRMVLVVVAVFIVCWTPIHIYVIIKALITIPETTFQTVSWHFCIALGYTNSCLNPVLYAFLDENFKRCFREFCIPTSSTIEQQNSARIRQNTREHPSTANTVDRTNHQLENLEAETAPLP
Sequence of Mu-type opioid receptor (Mus musculus) (P42866 whole entry): as above

| SMILES | Ki (Mu-type opioid receptor [1]) [nM] | IC50 (Mu-type opioid receptor [2]) [nM] | IC50 [4] [nM] | Activity [5] | CC50 at 144 h [6] [nM] | Emax [12] [%] | also measured |
| --- | --- | --- | --- | --- | --- | --- | --- |
| CC(C)c1nnc(CCNC(=O)COCC(=O)NCCCCCCCNC(=O)COCC(=O)N[C@@H]2CC[C@@]3(O)[C@H]4Cc5ccc(O)c6c5[C@@]3(CCN4CC3CC3)[C@H]2O6)n1C1C[C@H]2CC[C@@H](C1)N2CC[C@H](NC(=O)C1CCC(F)(F)CC1)c1ccccc1 (some centres not stated) | 6.05 | 50 | 57.5 | inactive | > 100000 |  | EC50 (Mu-type opioid receptor [3]): 36.3 nM; selectivity ratio [7]: > 1080; inhibition [8]: 22%; inhibition [9]: 55%; inhibition [10]: 69%; inhibition [11]: Dose-Dependent Effect |
| CC(C)c1nnc(CCNC(=O)COCC(=O)NCCCCCNC(=O)COCC(=O)N[C@@H]2CC[C@@]3(O)[C@H]4Cc5ccc(O)c6c5[C@@]3(CCN4CC3CC3)[C@H]2O6)n1C1C[C@H]2CC[C@@H](C1)N2CC[C@H](NC(=O)C1CCC(F)(F)CC1)c1ccccc1 (some centres not stated) | 4.23 | 1100 | 1260 |  |  | 19.4 |  |
| CNC(=O)COCC(=O)NCCCCCCCNC(=O)COCC(=O)NCCc1nnc(C(C)C)n1[C@@H]1C[C@H]2CC[C@@H](C1)N2CC[C@H](NC(=O)C1CCC(F)(F)CC1)c1ccccc1 |  |  |  | inactive |  |  | Ki [13]: 41 nM |
| CC(C)c1nnc(CCNC(=O)COCC(=O)NCCCCCCCCCNC(=O)COCC(=O)N[C@@H]2CC[C@@]3(O)[C@H]4Cc5ccc(O)c6c5[C@@]3(CCN4CC3CC3)[C@H]2O6)n1C1C[C@H]2CC[C@@H](C1)N2CC[C@H](NC(=O)C1CCC(F)(F)CC1)c1ccccc1 (some centres not stated) | 11.2 | 74.4 | 965 |  |  | 4.27 |  |
| Cc1nnc(C(C)C)n1[C@@H]1C[C@H]2CC[C@@H](C1)N2CC[C@H](NC(=O)C1CCC(F)(F)CC1)c1ccccc1 |  |  |  |  | > 500 |  |  |
| Cc1nnc(C(C)C)n1C1C[C@H]2CC[C@@H](C1)N2CC[C@H](NC(=O)C1CCC(F)(F)CC1)c1ccc(NC(=O)COCC(=O)NCCCCCCCNC(=O)COCC(=O)N[C@@H]2CC[C@@]3(O)[C@H]4Cc5ccc(O)c6c5[C@@]3(CCN4CC3CC3)[C@H]2O6)cc1 (some centres not stated) | 51.8 | 40 | 126 |  | > 100000 | 11.7 |  |

Source: ChEMBL document CHEMBL5042476, “Structure-Based Design and Development of Chemical Probes Targeting Putative MOR-CCR5 Heterodimers to Inhibit Opioid Exacerbated HIV-1 Infectivity” (J Med Chem, 2021)
